# Source: PMC8381683 (Pharmacology Research & Perspectives, 2021)
# Where two headings read alike, the source gives them in different places.
# Tests used:
# C57BL/6J mice [1] = assay: Food intake in the mouse; format: in vivo
# Summary of the method: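 C57BL/6J mice (24–26 g) single-housed on a reversed 12 h/12 h cycle, lights off at 9:00 a.m. Test compound given p.o. (vehicle 1% methylcellulose in water, 10 ml/kg) or i.p. 15 min before lights-off. Food consumption recorded at 1:00 p.m., 4 h after lights-off. 8 mice per group.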
# human NET (SLC6A2) = human NET (SLC6A2) (Homo sapiens, UniProt P23975); assay: fluorescence-based neurotransmitter transporter uptake assay, NET; format: cell-based
# Sequence of human NET (SLC6A2) (P23975 1-628 isoform P23975-2): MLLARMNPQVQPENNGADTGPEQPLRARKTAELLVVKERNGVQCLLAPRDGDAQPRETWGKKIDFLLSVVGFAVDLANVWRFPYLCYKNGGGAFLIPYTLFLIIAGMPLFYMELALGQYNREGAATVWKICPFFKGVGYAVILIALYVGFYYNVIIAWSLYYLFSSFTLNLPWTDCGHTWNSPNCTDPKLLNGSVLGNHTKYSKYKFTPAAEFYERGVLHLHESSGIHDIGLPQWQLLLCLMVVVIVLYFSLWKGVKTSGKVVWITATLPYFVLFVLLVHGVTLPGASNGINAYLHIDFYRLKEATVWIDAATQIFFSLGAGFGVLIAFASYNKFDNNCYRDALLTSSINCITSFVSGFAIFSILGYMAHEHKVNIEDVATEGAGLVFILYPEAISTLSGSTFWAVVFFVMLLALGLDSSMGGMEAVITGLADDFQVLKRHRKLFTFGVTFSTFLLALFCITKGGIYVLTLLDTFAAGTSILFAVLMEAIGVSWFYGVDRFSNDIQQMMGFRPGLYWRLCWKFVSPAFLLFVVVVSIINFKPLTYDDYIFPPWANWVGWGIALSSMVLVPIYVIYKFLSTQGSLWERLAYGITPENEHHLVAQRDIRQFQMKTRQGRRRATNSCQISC
# [2] = for Brain AUC0-8h / Brain C max / Brain C max (molar): 10 mg/kg, p.o., male Swiss mice; for Brain C max at pharmacologically active doses / Brain C max at pharmacologically active doses (molar): male, Swiss, mouse, in vivo, po
# [3] = system: tele-methylhistamine in the brain of mice; conditions: cited from earlier work
# in vivo = conditions: male, Swiss, mouse, po, 10 mg/kg
# male Wistar rats = assay: Behavioral drug sensitization in the rat; format: in vivo
# Summary of the method: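 Male Wistar rats (240–270 g) habituated 1 h in the test room before each daily session. Dosed p.o. (vehicle 1% methylcellulose, 4 ml/kg) or i.p. (saline) immediately before placement in the same dim (5 lux) 76×76 cm open field. Five sessions between 1 and 5 p.m. on 5 successive days. Locomotion video-tracked for 40 min. n=5–6. ANOVA/Fisher's LSD versus vehicle; paired t test versus day 1.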
# [4] = biological target: human H3 histamine receptor (Homo sapiens, UniProt Q9Y5N1); assay: [35S]-GTPγS functional binding assay on the H3 histamine receptor; format: biochemical
# Sequence of human H3 histamine receptor (Q9Y5N1 whole entry): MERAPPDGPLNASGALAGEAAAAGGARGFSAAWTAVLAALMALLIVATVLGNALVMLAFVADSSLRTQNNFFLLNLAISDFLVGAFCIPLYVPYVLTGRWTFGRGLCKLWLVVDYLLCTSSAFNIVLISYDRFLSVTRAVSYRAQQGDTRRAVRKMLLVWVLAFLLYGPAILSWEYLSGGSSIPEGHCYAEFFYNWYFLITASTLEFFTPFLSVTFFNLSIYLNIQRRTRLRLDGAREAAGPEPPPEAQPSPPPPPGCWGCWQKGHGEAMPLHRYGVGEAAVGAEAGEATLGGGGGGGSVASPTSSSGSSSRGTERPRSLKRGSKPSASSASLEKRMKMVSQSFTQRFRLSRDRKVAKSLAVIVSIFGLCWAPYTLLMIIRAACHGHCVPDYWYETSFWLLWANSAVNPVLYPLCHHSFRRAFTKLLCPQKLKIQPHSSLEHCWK
# human SERT (SLC6A4) = human SERT (SLC6A4) (Homo sapiens, UniProt P31645); assay: cell-based; format: cell-based
# Sequence of human SERT (SLC6A4) (P31645 whole entry): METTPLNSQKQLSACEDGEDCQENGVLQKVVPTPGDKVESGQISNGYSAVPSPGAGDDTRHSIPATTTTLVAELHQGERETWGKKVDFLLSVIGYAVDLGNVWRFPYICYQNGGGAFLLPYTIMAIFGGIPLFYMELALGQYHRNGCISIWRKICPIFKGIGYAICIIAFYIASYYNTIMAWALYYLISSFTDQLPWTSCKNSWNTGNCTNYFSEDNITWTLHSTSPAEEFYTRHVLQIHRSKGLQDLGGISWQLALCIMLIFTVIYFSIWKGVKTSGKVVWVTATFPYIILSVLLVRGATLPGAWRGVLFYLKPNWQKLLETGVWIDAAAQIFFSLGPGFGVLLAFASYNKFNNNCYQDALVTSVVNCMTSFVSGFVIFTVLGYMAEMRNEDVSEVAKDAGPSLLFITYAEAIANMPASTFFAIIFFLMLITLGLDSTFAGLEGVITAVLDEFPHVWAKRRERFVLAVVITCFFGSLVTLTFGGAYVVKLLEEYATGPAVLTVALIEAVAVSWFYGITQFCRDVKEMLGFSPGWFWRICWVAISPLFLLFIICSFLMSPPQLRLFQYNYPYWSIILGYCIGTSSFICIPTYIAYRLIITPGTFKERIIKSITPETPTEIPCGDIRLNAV
# human DAT (SLC6A3) = human DAT (SLC6A3) (Homo sapiens, UniProt Q01959); assay: cell-based
# Sequence of human DAT (SLC6A3) (Q01959 whole entry): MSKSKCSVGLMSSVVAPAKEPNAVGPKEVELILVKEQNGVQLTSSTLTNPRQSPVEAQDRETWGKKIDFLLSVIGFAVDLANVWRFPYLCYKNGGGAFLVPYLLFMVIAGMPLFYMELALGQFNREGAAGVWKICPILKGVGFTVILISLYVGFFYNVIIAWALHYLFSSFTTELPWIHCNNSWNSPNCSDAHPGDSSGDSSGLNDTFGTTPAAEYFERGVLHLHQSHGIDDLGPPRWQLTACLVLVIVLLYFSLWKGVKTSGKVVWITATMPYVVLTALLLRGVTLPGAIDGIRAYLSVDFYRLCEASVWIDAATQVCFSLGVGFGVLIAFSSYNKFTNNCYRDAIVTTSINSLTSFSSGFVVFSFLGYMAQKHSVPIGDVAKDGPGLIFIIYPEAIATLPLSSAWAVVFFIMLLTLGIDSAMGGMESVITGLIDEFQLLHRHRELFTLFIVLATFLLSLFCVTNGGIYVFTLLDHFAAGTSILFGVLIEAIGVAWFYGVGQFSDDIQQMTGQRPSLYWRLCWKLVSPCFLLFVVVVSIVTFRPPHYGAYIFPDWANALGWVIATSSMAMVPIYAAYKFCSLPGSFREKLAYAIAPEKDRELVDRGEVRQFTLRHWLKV
# [5] = system: extracellular DA in the rat nucleus accumbens; assay: In vivo microdialysis in the rat nucleus accumbens; conditions: p.o.
# Summary of the method: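 Under chloral hydrate (400 mg/kg i.p.), rats received a stereotaxic guide cannula in nucleus accumbens (AP +1.2 mm from bregma, […], DV −5.8 mm from dura). Recovery ≥5 days, single-housed. In freely moving rats, extracellular DA sampled via a 2-mm microdialysis probe after oral test compound or vehicle (1% methylcellulose in water, 5 ml/kg). n=5–8. ANOVA/Dunnett versus vehicle.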
# [6] = system: DA turnover in the rat striatum; assay: In vivo DA turnover and serotonin biomarkers in the rat striatum
# [7] = cited from earlier work
# C57BL/6J mice [8] = assay: Spontaneous locomotor activity in the mouse; format: in vivo; conditions: p.o.
# [9] = system: tele-methylhistamine in the brain of mice; assay: Assay of tele-methylhistamine in the brain of mice; format: in vivo, mouse; conditions: 30 and 100 mg/kg, p.o., 90 min after treatment
# Summary of the method: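 Male OF1 mice (22–25 g) fasted 16 h, then dosed orally with test compound or vehicle (1% methylcellulose in water, 10 ml/kg). Killed 90 min later. Brain homogenised in 10 volumes ice-cold 0.4 N perchloric acid and centrifuged 2000 g, 30 min, 4℃. Supernatant stored at −20℃. Tele-methylhistamine measured by enzyme immunoassay.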
# [10] = system: extracellular DA in the rat nucleus accumbens; conditions: cited from earlier work
# C57BL/6J mice [11] = assay: Effect of pitolisant on solriamfetol- or modafinil-induced locomotor activity; format: in vivo, mouse; conditions: pitolisant 20 mg/kg, p.o.
# [12] = 10 mg/kg, p.o., male Swiss mice, ref Ligneau et al. 29, cited from earlier work
# [13] = 64 mg/kg, i.p., fifth day of repeated administration
# [14] = D-amphetamine i.p., dose and time not given
compound,measurement,setting,value
NC(=O)C[S+]([O-])C(c1ccccc1)c1ccccc1 (stereo not drawn) [Modafinil],reduction in food intake (4 h),"C57BL/6J mice [1]; 64 mg/kg, p.o.",40%
same,reduction in food intake (4 h),"C57BL/6J mice [1]; 96 mg/kg, p.o.",76%
same,reduction in food intake (4 h),"C57BL/6J mice [1]; 128 mg/kg, p.o.",96%
same,Ki,human NET (SLC6A2),> 10 µM
same,hNET Ki,"human NET (SLC6A2); CHO cells expressing human NET, Ki from IC50 by Cheng-Prusoff",inactive
same,Brain AUC0-8h,[2],2298 ng·h/g
same,Brain C max,[2],965 ± 156 ng/g
same,Brain C max (molar),[2],3.5 µM
same,Brain C max at pharmacologically active doses,[2],6000-12 000
same,Brain C max at pharmacologically active doses (molar),[2],22–45 µM
same,potency in enhancing brain tele-methylhistamine level compared with pitolisant,[3]; mice,less potent
same,AUC(0-t),in vivo,2160 ng·h/mL
same,Kp,in vivo,1.1
same,increase of rat locomotor activity versus controls,"male Wistar rats; 64 mg/kg, i.p., acute administration (day 1)",+145%
same,increase of rat locomotor activity versus control rats,male Wistar rats; [13],419%
same,increase of rat locomotor activity versus same treated rats at day 1,male Wistar rats; [13],53%
same,Kb,[4],> 10 µM
NC(=O)OC[C@H](N)Cc1ccccc1 [Solriamfetol],Ki,human SERT (SLC6A4),> 10 µM
same,hSERT Ki,"human SERT (SLC6A4); HEK293 cells expressing human SERT, Ki from IC50 by Cheng-Prusoff",inactive
same,Ki,human DAT (SLC6A3),2.4 µM
same,inhibition of food intake (4 h),"C57BL/6J mice [1]; 30 mg/kg, p.o.",25%
same,inhibition of food intake (4 h),"C57BL/6J mice [1]; 100 mg/kg, p.o.",40%
same,effect on extracellular levels of DA in the nucleus accumbens,[5]; 30 mg/kg,no effects
same,increase of extracellular levels of DA in the nucleus accumbens,"[5]; 100 mg/kg, 30 min after administration",+138 % of basal levels
same,"AUC of extracellular DA (% basal dopamine level), enhancement","[5]; 100 mg/kg, 90 min (1.5 h) post-administration period",123%
same,Ki,human NET (SLC6A2),4.8 µM
same,Brain AUC0-8h,[2],10 990 ng/g × h
same,Brain C max,[2],3935 ± 452 ng/g
same,Brain C max (molar),[2],20 µM
same,Brain C max at pharmacologically active doses,[2],12 000-40 000
same,Brain C max at pharmacologically active doses (molar),[2],60–200 µM
same,AUC(0-t),in vivo,1150 ng·h/mL
same,Kp,in vivo,9.6
same,locomotor effect in rats,"male Wistar rats; 60 mg/kg, p.o., over the 5-day repeated administration period",no significant locomotion effect
same,locomotor effect in rats,"male Wistar rats; 100 mg/kg, p.o., acute",no acute effects
same,increase of rat locomotor activity versus controls,"male Wistar rats; 100 mg/kg, p.o., day 5",185%
same,increase of rat locomotor activity versus same treated rats at day 1,"male Wistar rats; 100 mg/kg, p.o., day 5",106%
same,change of DOPAC in the rat striatum,"[6]; 30 mg/kg, p.o., 60 min",−11%
same,"effect on DOPAC/DA ratio relative to that of D-amphetamine (2 mg/kg, i.p.)","[6]; 30 mg/kg, p.o., 60 min",about 50%
same,change of DA in the rat striatum,"[6]; 30 mg/kg, p.o., 60 min, not significant",+4%
same,decrease in the DOPAC/DA ratio in the rat striatum,"[6]; 30 mg/kg, p.o., 60 min after the dose",14%
same,effect on 5-HIAA/5-HT ratio in the rat striatum,"[6]; 3 and 30 mg/kg, p.o., 60 min after dosage",No effect
same,plasma exposure (C max) in human at therapeutic dose,[7]; at 150 mg,~ 820 ng/ml
same,Kb,[4],> 10 µM
same,effect on cumulative locomotor activity over 5.5 h post-dosing,C57BL/6J mice [8]; 30 mg/kg,no effect
same,effect on tele-methylhistamine levels in the brain of mice,[9],no significant effect
same,effect on tele-methylhistamine levels in the brain of mice,[9]; listed as solriamfetol,no effect
C[C@H](N)Cc1ccccc1 [D‐amphetamine],decrease in food consumption compared with controls (4 h),"C57BL/6J mice [1]; 3 mg/kg, i.p.",56%
same,change of DA in the rat striatum,[6]; [14],+25%
same,change of DOPAC in the rat striatum,[6]; [14],−15%
"Cl.Clc1ccc(CCCOCCCN2CCCCC2)cc1 [Pitolisant, 1‐{3‐[3‐(4‐Chlorophenyl)propoxy]propyl}piperidine, hydrochloride]",Ki,human SERT (SLC6A4),5.79 µM
same,Ki,human DAT (SLC6A3),4.1 µM
same,effect on food intake during the initial 4 h of the night phase,"C57BL/6J mice [1]; 10 and 20 mg/kg, p.o.",did not modify
same,Ki,human NET (SLC6A2),2.5 µM
same,Brain C max at pharmacologically active doses,[2],10 000-20 000
same,Brain C max at pharmacologically active doses (molar),[2],35–70 µM
same,"ED50, enhancement of brain tele-methylhistamine level","[3]; p.o., in mice",1.6 mg/kg
same,effect on levels of extracellular DA in the rat nucleus accumbens,[10],no effect
same,reduction of modafinil-induced hyperlocomotion,C57BL/6J mice [11]; modafinil 64 mg/kg,58%
same,effect on modafinil-induced hyperlocomotion,C57BL/6J mice [11]; modafinil 128 mg/kg,not further reduced
same,effect on solriamfetol-induced hyperlocomotion,C57BL/6J mice [11]; solriamfetol 30 mg/kg,fully normalized
same,reduction of solriamfetol-induced hyperlocomotion,C57BL/6J mice [11]; solriamfetol 100 mg/kg,68%
same,locomotor effect in rats,"male Wistar rats; 10 mg/kg, i.p., acute or after 5-day-repeated administrations",no hyperlocomotion effects
same,plasma exposure (C max) in human at therapeutic dose,[7]; at 40 mg,~ 36 ng/ml
same,effect on cumulative locomotor activity over 5.5 h post-dosing,C57BL/6J mice [8]; 10 and 20 mg/kg,no significant effect
same,Brain/plasma AUC ratio,[12]; AUC0-8h,23.5
same,Brain AUC0-8h,[12],34 686 ng/g × h
same,Brain C max (molar),[12],35 µM
same,Brain T max,[12],30 min
same,Plasma AUC0-8h,[12],1475 ng·h/mL
same,Plasma C max,[12],441 ± 69 ng/mL
same,Plasma T max,[12],30 min
